{"data": "Assay results collected from several papers", "target": "Proto-oncogene tyrosine-protein kinase ROS (ROS1, Homo sapiens, UniProt P08922)", "note": "Protocols differ between the studies behind these lines."}
{"Structure (SMILES)": "CC/C(=N\\NC(=O)NCc1cccc(O)c1)c1ccc(O)c(C)c1O", "read-out": "enzyme activity", "mode": "inhibitor", "tested at": "0.1 µM", "measurement": "inhibition", "value": "2.5%"}
{"Structure (SMILES)": "N#Cc1ccc(Nc2ccc3[nH]c(=O)[nH]c3c2)c(Cl)c1", "read-out": "cell-free assay", "method": "competition with immobilised ligand", "tested at": "1 µM", "measurement": "remaining binding", "value": "100%"}
{"Structure (SMILES)": "Cc1ccc(NC(=O)c2ccc(C)c(C(F)(F)F)c2)cc1C#Cc1nn(C2CCC(O)CC2)c2ncnc(N)c12 (stereo not drawn)", "read-out": "cell-free assay", "tested at": "10 µM", "measurement": "remaining signal", "value": "82%"}
{"Structure (SMILES)": "Cc1ccc(C(=O)NCc2ccsc2)cc1C#Cc1cn(C(C)C)c2ncnc(N)c12", "read-out": "enzyme activity", "mode": "inhibitor", "tested at": "1 µM", "measurement": "activity vs control", "value": "92%"}
{"Structure (SMILES)": "Cc1ccc(Nc2nccc(N(C)c3ccc4c(C)n(C)nc4c3)n2)cc1S(N)(=O)=O", "read-out": "enzyme activity", "mode": "inhibitor", "tested at": "0.3 µM", "measurement": "inhibition", "value": "3%"}
{"Structure (SMILES)": "O=C1Nc2ccc(Cl)cc2C1=Cc1cc(Cl)c(O)c(Cl)c1", "read-out": "cell-free assay", "tested at": "0.5 µM", "measurement": "remaining signal", "value": "89.7%"}
{"Structure (SMILES)": "Cc1sc(C(=O)NC2COC2)cc1-n1cc(NC(=O)Nc2c(F)cccc2Cl)cn1", "read-out": "enzyme activity", "mode": "inhibitor", "tested at": "10 µM", "measurement": "remaining activity", "value": "102%"}
{"Structure (SMILES)": "O=C1NC(c2ccccn2)Sc2ccccc21 (stereo not drawn)", "read-out": "cell-free assay", "method": "competition with immobilised ligand", "tested at": "1 µM", "measurement": "remaining binding", "value": "95%"}
{"Structure (SMILES)": "Cc1cnc(NC2CCOCC2)nc1-n1cnc(C(=O)NC(CN)c2cc(F)cc(Cl)c2)c1 (stereo not drawn)", "read-out": "enzyme activity", "mode": "inhibitor", "method": "radiometric", "tested at": "1 µM", "measurement": "remaining activity", "value": "103%"}
{"Structure (SMILES)": "CC(=O)N1CCC(c2ccc(C(=O)NC(=N)N)cc2C(F)(F)F)CC1", "read-out": "cell-free assay", "method": "competition with immobilised ligand", "tested at": "1 µM", "measurement": "remaining binding", "value": "100%"}
{"Structure (SMILES)": "CNCc1ccc(-c2cc(-c3nc(-c4ccc(S(=O)(=O)C(C)C)cc4)cnc3N)on2)cc1", "read-out": "enzyme activity", "mode": "inhibitor", "tested at": "2 µM", "measurement": "inhibition", "value": "4%"}
{"Structure (SMILES)": "CC(=O)c1c(NS(C)(=O)=O)c2cc(-c3ccc(Cl)cc3)c(-c3ccc(Cl)cc3Cl)nc2n(C)c1=O", "read-out": "cell-free assay", "method": "competition with immobilised ligand", "tested at": "1 µM", "measurement": "remaining binding", "value": "100%"}
{"Structure (SMILES)": "Cc1cc(NC(=O)c2cccc3cc(-c4cccc5[nH]nc(N)c45)ccc23)ccc1F", "read-out": "enzyme activity", "mode": "inhibitor", "tested at": "0.1 µM", "measurement": "activity vs control", "value": "111%"}
{"Structure (SMILES)": "F[C@@H]1CCN(c2nccc(-c3cnn4ncccc34)n2)C1", "read-out": "binding", "tested at": "1 µM", "measurement": "remaining binding", "value": "88%"}
{"Structure (SMILES)": "N#CCCc1ccc2c(c1)-c1[nH]c3ccc([N+](=O)[O-])cc3c1CC(=O)N2", "read-out": "cell-free assay", "tested at": "0.5 µM", "measurement": "remaining signal", "value": "71%"}
{"Structure (SMILES)": "CCCS(=O)(=O)Nc1ccc(F)c(C(=O)c2c[nH]c3ncc(-c4ccc(Cl)cc4)cc23)c1F", "read-out": "enzyme activity", "mode": "inhibitor", "tested at": "1 µM", "measurement": "inhibition", "value": "< 10%"}
{"Structure (SMILES)": "CO[C@@H](C)c1c(Nc2ccc([C@@H](N(C)C(=O)C3CCS(=O)(=O)CC3)C(F)(F)F)cc2)cnc2cc(Cl)nn12", "read-out": "cell-free assay", "method": "competition with immobilised ligand", "tested at": "1 µM", "measurement": "remaining binding", "value": "82%"}
{"Structure (SMILES)": "O=C1NC(=O)c2cc(Nc3ccc(F)cc3)c(Nc3ccc(F)cc3)cc21", "read-out": "cell-free assay", "tested at": "0.5 µM", "measurement": "remaining signal", "value": "92%"}
